Results on 1 compound are retold here after ChEMBL document CHEMBL5712908, “A genome-wide RNAi screen reveals essential therapeutic targets of breast cancer stem cells” (2019).

Each structure is given as a SMILES string. Calls of active or inactive are those of the source. No cut-off for these calls is given here.

Assay [1] deals with SUM-159-PT. Description: Synergistic anticancer activity against human SUM159 cells assessed as decrease in secondary tumor sphere formation at 62 nM incubated for 72 hrs in presence of salinomycin by Extreme limiting dilution analysis. It counts as functional. A digest of the protocol:
(§1)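 72 h adherent pretreatment (Sal/JQ1 62 nM/62 nM; docetaxel added at 2 nM where used), then single cells plated in ultra-low attachment 96-well plates in serum-free mammary epithelium basal medium at 25/10/5/3/2/1 cells/well (18–36 wells/condition). Wells with ≥1 sphere after 10 days scored positive; sphere-forming frequency by ELDA. Secondary spheres from dissociated primary spheres. n = 4; pairwise chi-square.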

In assay [2] the test system is Breast cancer cell line. Description: Antitumor activity against human reimplanted CRCM494 negative breast cancer cells orthotopically xenografted in NSG mouse model of PDX assessed as reduction tumor volume at 50 mg/kg, ip 5 out of 7 for 2 weeks by limiting dilation analysis. Type of assay: functional, organism-based. In short, it runs like this: (§2)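 After 2 weeks of i.p. treatment (3 mg/kg daily or 50 mg/kg 5 of 7 days), dissociated PDX tumour cells reimplanted into secondary NSG mice at 50, 500 or 5,000 cells. A mouse counted as tumour-bearing once a tumour reached 10 mm. bCSC frequency per 10,000 cells estimated by ELDA; pairwise chi-square test.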
Background: In xenograft studies the graft and the host belong to different species.

Assay [3] concerns Breast cancer cell line. The assay can be described thus: Synergistic antitumor activity against human CRCM434 negative breast cancer cells xenografted in NSG mouse model of PDX assessed as reduction metastasis formation in lung at 50 mg/kg, ip 5 out of 7 for 2 weeks cotreated with salinomycin. Type of assay: functional, organism-based. A digest of the protocol:
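Luciferase-expressing PDX cells sorted H2Kd⁻ and viable, 100,000 in 100 μl PBS injected in NSG tail vein. From the next day, salinomycin 3 mg/kg i.p. daily and/or JQ1 50 mg/kg i.p. 5 of 7 days for 2 weeks. Lungs and liver imaged by bioluminescence after i.p. luciferin 30 mg/kg; normalised photon flux; 10 mice/group; Wilcoxon test.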

For assay [4], the system named is Breast cancer cell line. Description: Synergistic antitumor activity against human CRCM404 negative breast cancer cells orthotopically xenografted in NSG mouse model of PDX assessed as reduction ALDHbr cells at 50 mg/kg, ip 5 out of 7 for 2 weeks cotreated with salinomycin by LSR2 cytometer analysis. Type of assay: functional.
Another assay concerns SUM149PT. The assay can be described thus: Synergistic anticancer activity against human SUM149 cells assessed as decrease in docetaxel induced primary tumor sphere formation at 62 nM incubated for 72 hrs in presence of salinomycin by Extreme limiting dilution analysis. It counts as functional, cell-based. A digest of the protocol:
as §1

Assay [5] has as its system Breast cancer cell line. The assay can be described thus: Synergistic antitumor activity against human CRCM494 negative breast cancer cells orthotopically xenografted in NSG mouse model of PDX assessed as reduction in tumor volume at 50 mg/kg, ip 5 out of 7 for 2 weeks cotreated with salinomycin. It counts as functional, organism-based. A digest of the protocol: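 Orthotopic PDX in NSG mice, 100,000 cells per fat pad, two pads per mouse; treatment from ~80 mm³ tumours with salinomycin i.p. 3 mg/kg daily 14 days, JQ1 i.p. 50 mg/kg 5 of 7 days for 2 weeks, or combination, against placebo DMSO/HPCD 10% (1:9). Tumour growth monitored; n = 10 tumours per group.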

Assay [6] relates to SUM-159-PT. Description: Synergistic anticancer activity against human SUM159 cells assessed as decrease in primary tumor sphere formation at 62 nM incubated for 72 hrs in presence of salinomycin by Extreme limiting dilution analysis. Type of assay: functional. A digest of the protocol:
as §1

Assay [7] relates to SUM-159-PT. The assay can be described thus: Anticancer activity against human SUM159 cells expressing BFP assessed as reduction in ALDHbr cell at 50 nM by LSR2 cytometer analysis. Type of assay: functional.
Assay [8] relates to Breast cancer cell line. Description: Synergistic antitumor activity against patient-derived breast cancer cells orthotopically xenografted in NSG mouse model of PDX assessed as reduction in Ki67 cells at 50 mg/kg, ip 5 out of 7 for 2 weeks cotreated with salinomycin by Immunostaining analysis. Type of assay: functional, organism-based. The conditions noted are these: Homo sapiens. In short, it runs like this:
(§3)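 Paraffin sections of treated PDX tumours deparaffinised and subjected to antigen retrieval in citrate buffer pH 6. Peroxidase staining with ready-to-use Ki67 or cleaved caspase-3 antibody, DAB substrate, haematoxylin counterstain. Proportion of positive cells quantified; n = 3; t-test.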

Assay [9] deals with Breast cancer cell line. Description: Antitumor activity against human CRCM404 negative breast cancer cells orthotopically xenografted in NSG mouse model of PDX assessed as reduction in tumor volume at 50 mg/kg, ip 5 out of 7 for 2 weeks. Type of assay: functional, organism-based. In short, it runs like this: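 Chemo-naïve triple-negative PDX cells injected at 100,000 per fat pad, two fat pads per NSG mouse. At ~80 mm³ tumours, mice received i.p. 3 mg/kg daily for 14 days or 50 mg/kg 5 of 7 days for 2 weeks; placebo was DMSO/HPCD 10% (1:9). Five mice (10 tumours) per group. Tumour growth monitored; after 2 weeks tumours dissociated, mouse cells excluded via anti-H2Kd, ALDHbr measured by ALDEFLUOR flow cytometry and normalised to vehicle.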

The subject of assay [10] is Breast cancer cell line. Description: Synergistic antitumor activity against human CRCM494 negative breast cancer cells orthotopically xenografted in NSG mouse model of PDX assessed as reduction ALDHbr cells at 50 mg/kg, ip 5 out of 7 for 2 weeks cotreated with salinomycin by LSR2 cytometer analysis. It counts as functional.
In assay [11] the test system is SUM-159-PT. Description: Induction of apoptosis in human SUM159 cells expressing ALDH upto 100 uM incubated for 72 hrs by ALDEFLUOR/YO-PRO-3/ Hoechst 33342 staining based high content imaging microscopic analysis. It counts as functional, cell-based. A digest of the protocol: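 SUM159 at 3,000 cells/well on collagen plates, dosed at 6, 24 and 48 h post-seeding; 0.1% DMSO negative control, cisplatin positive control. At 72 h stained 30 min at 37°C with ALDEFLUOR, YO-PRO-3 and Hoechst 33342, then imaged ice-cold. YO-PRO-3-positive nuclei (above untreated signal) counted over total cells, per ALDHbr/ALDH- subpopulation; n = 6.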

In assay [12] the test system is Breast cancer cell line. Description: Synergistic apoptosis activity in patient-derived breast cancer cells orthotopically xenografted in NSG mouse model of PDX assessed as increase in cleaved caspase-3 at 50 mg/kg, ip 5 out of 7 for 2 weeks by Immunostaining analysis. Type of assay: functional, organism-based. Particulars: Homo sapiens. A digest of the protocol:
as §3

Assay [13] relates to Breast cancer cell line. The assay can be described thus: Antitumor activity against human reimplanted CRCM434 negative breast cancer cells orthotopically xenografted in NSG mouse model of PDX assessed as reduction tumor volume at 50 mg/kg, ip 5 out of 7 for 2 weeks by limiting dilation analysis. It counts as functional, organism-based. A digest of the protocol: as §2
Assay [14] relates to SUM-159-PT. Description: Synergistic anticancer activity against human SUM159 cells at 500 nM incubated for 72 hrs in presence of salinomycin by ALDEFLUOR staining based flow cytometric analysis. Type of assay: functional, cell-based. On the technique in general: Flow cytometry measures light scatter and fluorescence of single cells or particles in a stream.
Assay [15] has as its system SUM-159-PT. Description: Synergistic apoptosis in human SUM159 cells expressing ALDHbr at 500 nM incubated for 72 hrs in presence of salinomycin by ALDEFLUOR/YO-PRO-3/ Hoechst 33342 staining based high content imaging microscopic analysis. Type of assay: functional, cell-based. A digest of the protocol: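 SUM159 cells seeded at 3,000 cells/well in collagen-coated 96-well plates. Drug added at 6, 24 and 48 h post-seeding. Cisplatin served as positive control and 0.1% v/v DMSO as vehicle control. At 72 h post-seeding, cells were stained with ALDEFLUOR, YO-PRO-3 (1/4,000) and Hoechst 33342 (10 μg/ml) in ALDEFLUOR buffer for 30 min at 37°C, then imaged on ice by high-content microscopy, 9 fields/well. DEAB set the ALDHbr gate. YO-PRO-3⁺ fraction per subpopulation was gated against untreated cells.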

Assay [16] deals with Breast cancer cell line. Description: Synergistic antitumor activity against human reimplanted CRCM434 negative breast cancer cells orthotopically xenografted in NSG mouse model of PDX assessed as reduction tumor volume at 50 mg/kg, ip 5 out of 7 for 2 weeks cotreated with salinomycin by limiting dilation analysis. It counts as functional, organism-based.

For `Cc1sc2c(c1C)C(c1ccc(Cl)cc1)=N[C@@H](CC(=O)OC(C)(C)C)c1nnc(C)n1-2`, the “fold change (FC)” value was 5.4 in the assay on SUM-159-PT [1]; 2 with Breast cancer cell line [4]; 2.4 with SUM-159-PT [6]; 2 in the assay with SUM-159-PT [7]; 2 with Breast cancer cell line [10]. Further, the result with Breast cancer cell line [2], in the assay with Breast cancer cell line [3], with SUM149PT, with Breast cancer cell line [5], with Breast cancer cell line [8] and with Breast cancer cell line [9] was Active. Moreover, the outcome with SUM-159-PT [11], with Breast cancer cell line [13], with SUM-159-PT [15] and in the assay with Breast cancer cell line [16] was Active. The outcome in the assay on Breast cancer cell line [12] and with SUM-159-PT [14] was inactive.
